Measured values published in ChEMBL document CHEMBL6071141, “In vitro and in vivo evaluation of Bombesin-MMAE conjugates for targeted tumour therapy” (Eur J Med Chem, 2024).
pIC50: −log10 of the molar value. Calls of active or inactive are those of the source. The rule behind the calls is not given here.

Columns and labels:
[1] = Cytotoxicity against human PC-3 cells assessed as inhibition of cell growth incubated for 72 hrs by CellTiter 96 aqueous assay; type: toxicity, cell-based
How it was run: (§1)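 PC-3 or MDA-MB-231 cells were treated the day after seeding with serial dilutions, from 2000 nM for conjugates and 100 nM for MMAE, for 72 h. Then the assay was stopped, or run 72 h more after a medium change (single) or re-treatment (double). Controls got 0.05 % DMSO. Read-out was MTS absorbance at 490 nm after 90 min. IC50 by non-linear regression; ≥2 experiments, triplicates.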

[2] = Cytotoxicity against human cells MDA-MB-231 assessed as inhibition of cell growth incubated for 72 hrs by CellTiter 96 aqueous assay; type: toxicity, cell-based; details: MDA-MB-231 cells; how it was run: as §1
[3] = Cytotoxicity against human PC-3 cells assessed as inhibition of cell growth incubated with compound for 72 hrs followed by further incubated for 72 hrs (single treatment) by CellTiter 96 aqueous assay; type: toxicity, cell-based; how it was run: as §1
[4] = Cytotoxicity against human PC-3 cells assessed as inhibition of cell growth incubated for 72 hrs and followed by treated with compound continued incubation for further 72 hrs (double treatment) after retreatment of compound by CellTiter 96 aqueous assay; type: toxicity, cell-based; how it was run: as §1
[5] = Cytotoxicity against human MDA-MB-231 cells assessed as inhibition of cell growth incubated with compound for 72 hrs followed by further incubated for 72 hrs (single treatment) by CellTiter 96 aqueous assay; type: toxicity, cell-based; how it was run: as §1
[6] = Cytotoxicity against human MDA-MB-231 cells assessed as inhibition of cell growth incubated for 72 hrs and followed by treated with compound continued incubation for further 72 hrs (double treatment) after retreatment of compound by CellTiter 96 aqueous assay; type: toxicity, cell-based; how it was run: as §1
[7] = biological target: T1, Gastrin-releasing peptide receptor (Homo sapiens, UniProt P30550); experiment: Displacement of 125 I- [Tyr4] from bombesin receptor 2 in human PC-3 cells assessed as inhibition by radioligand displacement assay; type: cell-based
T1 sequence (P30550 whole entry): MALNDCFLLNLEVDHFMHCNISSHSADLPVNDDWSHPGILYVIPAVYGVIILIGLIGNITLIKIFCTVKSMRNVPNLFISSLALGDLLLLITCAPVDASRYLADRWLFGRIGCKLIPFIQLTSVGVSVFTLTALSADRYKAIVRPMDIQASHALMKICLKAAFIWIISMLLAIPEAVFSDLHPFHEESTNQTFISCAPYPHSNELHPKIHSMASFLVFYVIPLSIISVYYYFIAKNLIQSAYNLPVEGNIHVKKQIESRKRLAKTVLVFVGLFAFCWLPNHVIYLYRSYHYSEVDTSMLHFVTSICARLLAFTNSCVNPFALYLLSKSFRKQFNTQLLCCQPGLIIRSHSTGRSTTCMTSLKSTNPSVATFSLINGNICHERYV
How it was run: (§2)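 Competition binding on membrane preparations from PC-3 or MDA-MB-231 cells against ¹²⁵I-[Tyr⁴]-bombesin, with conjugates at 10 μM–10 pM. IC50 was taken as the concentration giving 50 % inhibition of tracer binding.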

[8] = biological target: T1, Gastrin-releasing peptide receptor; experiment: Displacement of 125 I- [Tyr4] from bombesin receptor 2 in human MDA-MB-231 cells assessed as inhibition by radioligand displacement assay; type: cell-based; how it was run: as §2
[9] = Displacement of 125 I- [Tyr4] from bombesin receptor 1 (unknown origin) assessed as inhibition by radioligand competitive binding assay; design: species or system Homo sapiens
[10] = biological target: T1, Gastrin-releasing peptide receptor; experiment: Displacement of 125 I- [Tyr4] from bombesin receptor 2 (unknown origin) assessed as inhibition by radioligand competitive binding assay
[11] = biological target: T2, Bombesin receptor subtype-3 (Homo sapiens, UniProt P32247); experiment: Displacement of 125 I- [Tyr4] from bombesin receptor 3 (unknown origin) assessed as inhibition by radioligand competitive binding assay
T2 sequence (P32247 whole entry): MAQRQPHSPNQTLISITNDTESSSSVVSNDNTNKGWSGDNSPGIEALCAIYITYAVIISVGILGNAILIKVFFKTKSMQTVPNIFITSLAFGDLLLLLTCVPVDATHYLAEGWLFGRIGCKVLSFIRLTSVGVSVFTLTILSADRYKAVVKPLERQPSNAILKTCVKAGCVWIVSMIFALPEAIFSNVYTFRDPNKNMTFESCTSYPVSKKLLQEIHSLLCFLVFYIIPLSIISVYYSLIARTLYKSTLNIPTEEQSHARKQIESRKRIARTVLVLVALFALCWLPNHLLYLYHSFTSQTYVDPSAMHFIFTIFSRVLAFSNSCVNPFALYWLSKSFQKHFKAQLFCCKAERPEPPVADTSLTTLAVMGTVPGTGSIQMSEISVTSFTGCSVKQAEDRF

[12] = Metabolic stability in mouse plasma assessed as half life at 5 uM measured upto 24 hrs by LC-HRMS analysis; type: ADME, cell-free
How it was run: (§3)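 Conjugates at 5 μM were incubated in human or mouse plasma at 37 °C, in duplicate. Samples were taken at t0, 0.25, 0.5, 1, 2, 4 and 24 h and quenched with 1 % formic acid in MeCN (2× volume). After centrifugation (14000 rpm, 4 °C), supernatants were diluted 1:1 with water and analysed by LC-HRMS.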

[13] = Metabolic stability in human plasma assessed as half life at 5 uM measured upto 24 hrs by LC-HRMS analysis; type: ADME, cell-free; how it was run: as §3
[14] = Toxicity in mouse xenografted with human PC-3 cells assessed as body weight loss at 1 mg/kg, ip administered relative to control; type: organism-based; details: in vivo, 2 mg/kg, in the assay text read “2 mg/kg” for “1 mg/kg”
How it was run: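 Toxicity in mice bearing subcutaneous PC-3 tumours after a single i.p. dose 9 days post-inoculation. Free drug at 1 mg/kg, conjugates at 2 mg/kg MMAE-content, in 5 % DMSO in water; solvent controls; eight per group. Body weight followed periodically. Endpoint at 20 % weight loss; behaviour (activity, coat, stool, paleness) also scored.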

PC-3 [15] = experiment: Antitumor activity against human PC-3 cells xenografted in mouse assessed as reduction in tumour volume relative to control; type: functional; design: scale not given: the % may be the effect or the level left
How it was run: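 Acute study in mice bearing subcutaneous PC-3 tumours. Single i.p. dose (0.1 mL) 9 days after inoculation, at a mean tumour volume of 62 mm³. Eight per group, randomized. Conjugates at 2 mg/kg MMAE-content, free MMAE at 1 mg/kg, in 5 % DMSO in water; solvent controls. Calliper volume V = ab²×π/6. Sacrifice at 20 % weight loss or 2000 mm³.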

[16] = Biodistribution in mouse xenografted with human PC-3 cells assessed as tumour environment incubated for 24 hrs by LC-HRMS; type: ADME, organism-based, Neoplasm; details: in vivo
How it was run: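 Mice bearing PC-3 xenografts received a single 2 mg/kg i.p. dose. Blood, tumour, liver, kidneys, heart, lungs and pancreas were collected at 1, 6 and 24 h and pooled per group. Tissues were homogenised in water (1:2 w/v) and centrifuged. Released MMAE was measured by LC-HRMS and expressed as %ID/g (n = 3).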

[17] = Toxicity in mouse xenografted with human PC-3 cells assessed as skin rash at 0.5 mg/kg, ip administered upto 23 days; details: in vivo, 552 h
PC-3 [18] = experiment: Antitumor activity against human PC-3 cells xenografted with mouse assessed as median survival days at 2 mg/kg, ip (reference value: 33 days)
PC-3 [19] = experiment: Antitumor activity against human PC-3 cells xenografted in mouse assessed as inhibition in tumour growth at 0.5 mg/kg, ip administered upto 23 days; type: functional, organism-based; details: time <= 23.0 day
How it was run: (§4)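 Chronic study in mice bearing subcutaneous PC-3 tumours. Dosing began 8 days after cell inoculation, at a mean tumour volume of 93 mm³. Seven per group, randomized. Four i.p. doses (0.1 mL) on days 8, 11, 16 and 23 of 0.5 mg/kg MMAE-content, in 5 % DMSO in water for injection; controls got solvent. Tumour volume by calliper, V = ab²×π/6.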

PC-3 [20] = experiment: Antitumor activity against human PC-3 cells xenografted in mouse assessed as reduction in tumour weight at 0.5 mg/kg, ip administered upto 23 days relative to control; type: functional; design: scale not given: the % may be the effect or the level left; details: time <= 23 day
PC-3 [21] = experiment: Antitumor activity against human PC-3 cells xenografted in mouse assessed as reduction in tumour size at 0.5 mg/kg, ip administered upto 23 days relative to control; type: functional; design: scale not given: the % may be the effect or the level left; details: time <= 23 day; how it was run: as §4

half-life at 5 µM [12] [h]	half-life at 5 µM [13] [h]	SMILES	IC50 at 72 h [1] [nM]	IC50 at 72 h [2] [nM]	IC50 at 144 h [3] [nM]	IC50 at 144 h [4] [nM]	IC50 at 144 h [5] [nM]	IC50 at 144 h [6] [nM]	pIC50 [7]	pIC50 [8]	Activity [14] [%]	Activity (PC-3 [15]) [%]	Drug uptake [16]	Survival (PC-3 [18]) [days]	further results
		CC[C@H](C)[C@@H]([C@@H](CC(=O)N1CCC[C@H]1[C@H](OC)[C@@H](C)C(=O)N[C@H](C)[C@@H](O)c1ccccc1)OC)N(C)C(=O)[C@@H](NC(=O)[C@H](C(C)C)N(C)C(=O)OCc1ccc(NC(=O)[C@H](CCCNC(N)=O)NC(=O)CNC(=O)[C@H](CCC(=O)O)NC(=O)CCCCCN2C(=O)CC(SC[C@H](NC(C)=O)C(=O)NCCOCCOCCOCCOCCC(=O)N[C@H](Cc3ccccc3)C(=O)N[C@@H](CCC(N)=O)C(=O)N[C@@H](CC3=CSC4C=CC=CC34)C(=O)N[C@@H](C)C(=O)N[C@H](C(=O)NCC(=O)N[C@@H](Cc3c[nH]cn3)C(=O)N[C@@H](CC(C)C)[C@@H](O)CC(=O)N[C@@H](CC(C)C)C(N)=O)C(C)C)C2=O)cc1)C(C)C (stereo partly specified)	586	943	142	116	171	130	7.15	7.11					
≥ 5	≥ 5	CC(=O)N[C@@H](CS)C(=O)N[C@H](Cc1ccccc1)C(=O)N[C@@H](CCC(N)=O)C(=O)N[C@@H](Cc1c[nH]c2ccccc12)C(=O)N[C@@H](C)C(=O)N[C@H](C(=O)NCC(=O)N[C@@H](Cc1c[nH]cn1)C(=O)N[C@@H](CC(C)C)[C@@H](O)CC(=O)N[C@@H](CC(C)C)C(N)=O)C(C)C													pIC50 [9]: < 5.00; pIC50 [10]: 7.69; pIC50 [11]: < 6.00
0.12	8.2	CC[C@H](C)[C@@H]([C@@H](CC(=O)N1CCC[C@H]1[C@H](OC)[C@@H](C)C(=O)N[C@H](C)[C@@H](O)c1ccccc1)OC)N(C)C(=O)[C@@H](NC(=O)[C@H](C(C)C)N(C)C(=O)OCc1ccc(NC(=O)[C@H](CCCNC(N)=O)NC(=O)[C@@H](NC(=O)CCCCCN2C(=O)CC(SC[C@H](NC(C)=O)C(=O)N[C@H](Cc3ccccc3)C(=O)N[C@@H](CCC(N)=O)C(=O)N[C@@H](Cc3c[nH]c4ccccc34)C(=O)N[C@@H](C)C(=O)N[C@H](C(=O)NCC(=O)N[C@@H](Cc3c[nH]cn3)C(=O)N[C@@H](CC(C)C)[C@@H](O)CC(=O)N[C@@H](CC(C)C)C(N)=O)C(C)C)C2=O)C(C)C)cc1)C(C)C (stereo partly specified)	718	888	101	92.1	202	155							

SMILES	half-life at 5 µM [12] [h]	half-life at 5 µM [13] [h]	IC50 at 72 h [1] [nM]	IC50 at 72 h [2] [nM]	IC50 at 144 h [3] [nM]	IC50 at 144 h [4] [nM]	IC50 at 144 h [5] [nM]	IC50 at 144 h [6] [nM]	pIC50 [7]	pIC50 [8]	Activity [14] [%]	Activity (PC-3 [15]) [%]	Drug uptake [16]	Survival (PC-3 [18]) [days]	further results
CC[C@H](C)[C@@H]([C@@H](CC(=O)N1CCC[C@H]1[C@H](OC)[C@@H](C)C(=O)N[C@H](C)[C@@H](O)c1ccccc1)OC)N(C)C(=O)[C@@H](NC(=O)[C@H](C(C)C)N(C)C(=O)OCc1ccc(NC(=O)[C@H](CCCNC(N)=O)NC(=O)CNC(=O)[C@@H](CCC(=O)O)NC(=O)CCCCCN2C(=O)CC(SC[C@H](NC(C)=O)C(=O)NCCOCCOCCOCCOCCC(=O)N[C@H](Cc3ccccc3)C(=O)N[C@@H](CCC(N)=O)C(=O)N[C@@H](CC3=CNC4C=CC=CC34)C(=O)N[C@@H](C)C(=O)N[C@H](C(=O)NCC(=O)N[C@@H](Cc3c[nH]cn3)C(=O)N[C@@H](CC(C)C)[C@@H](O)CC(=O)N[C@@H](CC(C)C)C(N)=O)C(C)C)C2=O)cc1)C(C)C (stereo partly specified)	7.2		428	885	110	83.5	164	131	7.17	7.14	< 20	26.3	Active	42	Activity [17]: Toxic
CC[C@H](C)[C@@H]([C@@H](CC(=O)N1CCC[C@H]1[C@H](OC)[C@@H](C)C(=O)N[C@H](C)[C@@H](O)c1ccccc1)OC)N(C)C(=O)[C@@H](NC(=O)[C@H](C(C)C)N(C)C(=O)OCc1ccc(NC(=O)[C@H](CCCNC(N)=O)NC(=O)[C@@H](NC(=O)[C@H](CCC(=O)O)NC(=O)CCCCCN2C(=O)CC(SC[C@H](NC(C)=O)C(=O)NCCOCCOCCOCCOCCC(=O)N[C@H](Cc3ccccc3)C(=O)N[C@@H](CCC(N)=O)C(=O)N[C@@H](CC3=CNC4C=CC=CC34)C(=O)N[C@@H](C)C(=O)N[C@H](C(=O)NCC(=O)N[C@@H](Cc3c[nH]cn3)C(=O)N[C@@H](CC(C)C)[C@@H](O)CC(=O)N[C@@H](CC(C)C)C(N)=O)C(C)C)C2=O)C(C)C)cc1)C(C)C (stereo partly specified)		4.6	29.6	526	4.8	3.5	42.3	43.3	7.23	7.16	< 20	65.2	Active	49	Activity (PC-3 [19]): Active; Activity (PC-3 [20]): 41.6%; Activity (PC-3 [21]): 59.8%
